Assay results from ChEMBL document CHEMBL1121409, “Mechanism of decomposition of N-hydroxyacetaminophen, a postulated toxic metabolite of acetaminophen” (J Med Chem, 1980).

How the values were obtained:
Assay type in all cases: ADME
[1] = The compound was tested for half life in presence of salicylate as additive (20 mM)
How it was run: (§1)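 N-hydroxyacetaminophen at 1.5 mM initial, incubated at 37 °C in 0.2 M sodium phosphate pH 7.6, with each additive (20 mM) present before adding substrate. Aliquots were quenched in cold acetic acid (final pH ~3), or mixed with 10% FeCl3 in 0.9 M HCl and read at 540 nm. Remaining substrate was tracked by HPLC peak height (system A) or by the ferric assay. First-order disappearance gave the half-life.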

[2] = The compound was tested for half life in presence of thiosulphate as additive (20 mM); how it was run: as §1
[3] = The compound was tested for half life in presence of N-acetyl cysteine as additive (20 mM); how it was run: as §1
[4] = The compound was tested for half life in presence of acetaminophen as additive (20 mM); how it was run: as §1
[5] = The compound was tested for half life in presence of ascorbic acid as additive (20 mM); how it was run: as §1
[6] = The compound was tested for half life in presence of aspirin as additive (20 mM); how it was run: as §1
[7] = The compound was tested for half life in presence of control; how it was run: as §1
[8] = The compound was tested for half life in presence of cystamine as additive (20 mM); how it was run: as §1
[9] = The compound was tested for half life in presence of cysteamine as additive (20 mM); how it was run: as §1
[10] = The compound was tested for half life in presence of cysteine as additive (20 mM); how it was run: as §1
[11] = The compound was tested for half life in presence of dithionite as additive (20 mM); how it was run: as §1
[12] = The compound was tested for half life in presence of ethanol as additive (20 mM); how it was run: as §1
[13] = The compound was tested for half life in presence of glycine as additive (20 mM); how it was run: as §1
[14] = The compound was tested for half life in presence of lysine as additive (20 mM); how it was run: as §1
[15] = The compound was tested for half life in presence of methionine as additive (20 mM); how it was run: as §1
[16] = The compound was tested for half life in presence of phenol as additive (20 mM); how it was run: as §1
[17] = The compound was tested for half life in presence of pyrogallol as additive (20 mM); how it was run: as §1
[18] = The compound was tested for half life in presence of p-Nitrosophenol as additive (20 mM); how it was run: as §1

half-life [1]: 6.5 min
half-life [2]: 31 min
half-life [3]: 68 min
half-life [4]: 33 min
half-life [5]: 76 min
half-life [6]: 6.4 min
half-life [7]: 9.4 min
half-life [8]: 43 min
half-life [9]: 72 min
half-life [10]: 78 min
half-life [11]: 24 min
half-life [12]: 6.7 min
half-life [13]: 24 min
half-life [14]: 23 min
half-life [15]: 31 min
half-life [16]: 14 min
half-life [17]: 60 min
half-life [18]: 17 min
SMILES: CC(=O)N(O)c1ccc(O)cc1
